# In the EternaBench riboswitch data:
# Tests used:
# [1] = system: MS2 coat protein; test: apparent Kd, MS2 coat protein; higher = weaker binding; RNA-MaP array; tryptophan 2.4 mM where present
# Procedure, shortened: (§1)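 The apparent Kd is the median of filtered binding-curve fits, one per cluster, to green signal normalised to red-channel RNA signal and control-cluster median Fmax. The clusters were on Illumina sequencing chips, and stalled E. coli RNA polymerase had transcribed the designs on them. Titration used SNAP-549-labelled MS2 coat protein from 0.7 or 1.5 nM, doubling to 3 µM, without and then with constant ligand, in 100 mM Tris-HCl pH 7.5, 80 mM KCl, 4 mM MgCl2, BSA, DTT, yeast tRNA and Tween-20.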
# [2] = system: MS2 coat protein; test: apparent Kd, MS2 coat protein; higher = weaker binding; RNA-MaP array; theophylline 2 mM where present
# Procedure, shortened: as §1
# [3] = designed as: OFF switch for tryptophan, no ligand
# [4] = ligand present: tryptophan, designed as: OFF switch for tryptophan
# [5] = designed as: ON switch for tryptophan, no ligand
# [6] = ligand present: tryptophan, designed as: ON switch for tryptophan
# [7] = designed as: ON switch for theophylline, no ligand
# [8] = ligand present: theophylline, designed as: ON switch for theophylline
# [9] = designed as: OFF switch for theophylline, no ligand
# [10] = ligand present: theophylline, designed as: OFF switch for theophylline
Sequence,"apparent Kd [1, 3]","apparent Kd [1, 4]","apparent Kd [1, 5]","apparent Kd [1, 6]",further results
AACAGUUGGUCGGCCGCCACUACAUGAGGAUCACCCAUGUAGCGCGUUCUGCUCCAGGGCUCAUCUAGGACCGGGACACGAGUGU,15.1 nM,16 nM,–,–,–
AACAUGAGCACGGCCGCCACUCCAUGAACAUGAGGAUCACCCAUACACAUGAGGAUCACCCAUGUGAGGACCGGGUGUCCAUGUG,13.3 nM,56.6 nM,–,–,–
AACGGUCGUACCGGAAUGAUCCUCAUGUAACGAGGACCGGUACGGCCGCCACUCGAUAACAUGAGGAUCACCCAUGUAAUAAUAA,12.9 nM,11 nM,–,–,–
AAUAAACAUGAGGAUCACCCAUGUAGGGUGCGAGGACCGGUACGGCCGCCACUCGGGUGAAAACAUGAGGAUCACCCAUGUUAAA,198 nM,420 nM,–,–,–
AAUGUAUGGCACAUGAGGAUCACCCAUGUGCGAGGACCGGUACGGCCGCCACUCGGUCCUGGAUUCUUAUUACUAUACAUUAAUG,14.5 nM,16.7 nM,–,–,–
AAUGUAUGGCACAUGAGGAUCACCCAUGUGCGAGGACCGGUACGGCCGCCACUCGGUCGGUGGUUAAUGAAGCUAUACAUUAAUG,40 nM,57.7 nM,–,–,–
AAUUAUCAGUCGGCCGCCACUGACACAUGAGGAUCACCCAUGUAACUUGGGUUAAAUUUACUGAACAGGACCGGGACAAAGGCUA,179 nM,236 nM,–,–,–
ACAGGUACGCCUAUUAAAAUAAAACACCUACGAGGACCGGUACGGCCGCCACUCGGGUGACAUGAGGAUCACCCAUGUGGCUAAA,–,–,394 nM,155 nM,–
ACCUGCGUUUGAUAAAAUCAGACGCAGGUUCGAGGACCGGUACGGCCGCCACUCGGACAUGAGGAUCACCCAUGUUUGACAUGGG,109 nM,256 nM,–,–,–
AGCACUGUGACGGCCGCCACUACAUAUAGGGUGGUCAGGCCCAUAAUACAUGAGGAUCACCCAUGUAGGACCGGGUCUCAGUGCA,16.8 nM,12.1 nM,–,–,–
AGCGUUCGGUUUAUGCCGGACAAUGGGUGACGAGGACCGGUACGGCCGCCACUCGGGCGCCCGGUUACAUGAGGAUCACCCAUGU,–,–,258 nM,30.1 nM,–
AGUCUGGACUCGGCCGCCACUCGUGAUGCUUUGGCACAUGAGGAUCACCCAUGUGGUCGGCCUUAGAGGACCGGGAGUACCAGUC,–,–,56.1 nM,13.7 nM,–
AGUUUAGACACGGCCGCCACUCGUGACAGAUUUCGCAGUGGUCAACAUGAGGAUCACCCAUGUCUGAGGACCGGGUGUUGAGUUU,44.1 nM,259 nM,–,–,–
AUAACAUGAGGAUCACCCAUGUAUUGGUAACGAGGACCGGUACGGCCGCCACUCGAAUUUUGGUGGUAUAAUAUAUAUAUGAUUA,–,–,21 nM,20.6 nM,–
AUAACAUGAGGAUCACCCAUGUAUUGGUUACGAGGACCGGUACGGCCGCCACUCGUAUUUUGGUGGUAUUUUGUAUAUAUGAUAA,–,–,26.8 nM,26.3 nM,–
AUACAUGAGGAUCACCCAUGUGAUGGCCGGCGAGGACCGGUACGGCCGCCACUCGUGAUCCGUCCUGAGAGCAAAGCCCUCAACA,–,–,82.1 nM,102 nM,–
AUAUAUACAUGAGGAUCACCCAUGUUAUUUCGAGGACCGGUACGGCCGCCACUCGAUAGAGUAGAAGUAAAUUUUGAUUCAUGUA,–,–,20.6 nM,18.1 nM,–
AUAUAUACAUGAGGAUCACCCAUGUUAUUUCGAGGACCGGUACGGCCGCCACUCGAUAGAGUAGAAGUAAAUUUUGUUACAUGUA,–,–,11.1 nM,11.4 nM,–
AUGACUAACAAAGAAGAUAAAAUGGGUGAACGAGGACCGGUACGGCCGCCACUCGGACAUGAGGAUCACCCAUGUCCAUGUGCAA,22.3 nM,28.7 nM,–,–,–
AUGCAUAGCACGGCCGCCACUCAAAUUAAACAUGAGGAUCACCCAUGUAACAUGGAUAAAAUAAAGAGGACCGGGUGAAAUGCAA,–,–,28.3 nM,18.9 nM,–
AUUCAUGGAAACAUGAGAUAUCCUACCGGUCGAGGACCGGUACGGCCGCCACUCGGUUGGUGGCACAUGAGGAUCACCCAUGUUA,–,–,291 nM,265 nM,–
AUUGUGAAGUCGGCCGCCACUGCAUAGUUUAACCACAUGUAACAUGAGGAUCACCCAUGUAAUGACAGGACCGGGACAAUAGUAA,–,–,28 nM,21.1 nM,–
CAAAUAAGAACAAACAAAUAACGGUUUUCGCGAGGACCGGUACGGCCGCCACUCGUGUGAAAUAACACAUGAGGAUCACCCAUGU,–,–,36.1 nM,20.6 nM,–
CACGAAAGAUCGGCCGCCACUAAUCUAUGUGUACUAGCACAUGAGGAUCACCCAUGUUCUUGCGUUAGGACCGGGAUUGAGCGUG,22.2 nM,18.8 nM,–,–,–
CACGAAAGAUCGGCCGCCACUAUUUGAUGUGUUCUUUCACAUGAGGAUCACCCAUGUUCUUAUUAUAGGACCGGGAUUGAGCGUG,83.8 nM,64.3 nM,–,–,–
CACGAAAGAUCGGCCGCCACUCAUGUAGCUUACAUGAGGAUCACCCAUGUAUUUUCUUUCUUUUAGAGGACCGGGAUCGAGCGUG,–,–,37.4 nM,19.2 nM,–

Sequence,"apparent Kd [1, 3]","apparent Kd [1, 4]","apparent Kd [1, 5]","apparent Kd [1, 6]",further results
CCUAUGCAGUCGGCCGCCACUGAACAUGAGGAUCACCCAUGUUAUUAUAAAUAUGGUCCUAAAAUCAGGACCGGGACUGUAUAGG,68 nM,228 nM,–,–,–
CGAUAUAAGACGGCCGCCACUAUUAUGUAACAAAAUAAACAUGAGGAUCACCCAUGUACAUGGGAUAGGACCGGGUCCAAUAACG,–,–,112 nM,58.2 nM,–
CUACAUUUGUAGAAACCGGUCAACAAUAAUCGAGGACCGGUACGGCCGCCACUCGUAUAAUUUUAUACAUGAGGAUCACCCAUGU,–,–,13.5 nM,13.4 nM,–
CUACAUUUGUAGAAACCGGUCACCAUUACUCGAGGACCGGUACGGCCGCCACUCGUGUCAUGUGAUACAUGAGGAUCACCCAUGU,–,–,22 nM,23.1 nM,–
CUAUGCAGGUCGGCCGCCACUACACACAUGAGGAUCACCCAUGUAGUUACUGGGUGAAGUGGCAGUAGGACCGGGACCUGCAUAU,–,–,257 nM,360 nM,–
CUGUACAUCUCGGCCGCCACUGCAACAUGUACACAUGGACAUGUACAUGAGGAUCACCCAUGUGGCAGGACCGGGAGGUGUGCAG,–,–,192 nM,26.5 nM,–
GCAACGCUGUCGGCCGCCACUUUUACAUUGGCCGUGCUGUCUCUACAUGAGGAUCACCCAUGUGGAAGGACCGGGACAGCACACU,29 nM,64 nM,–,–,–
GGAUUAGAGGCGGCCGCCACUGGAACAUGAGGAUCACCCAUGUAGUGCAUGUAAUUAACCUCGAUCAGGACCGGGCCGAUAGUCA,59.9 nM,103 nM,–,–,–
GGCAAGCGAGACAUGAGGAUCACCCAUGUUCGAGGACCGGUACGGCCGCCACUCGGUGGACUCAUGGUAAAGCCGGUGAGCCAAA,–,–,34.6 nM,74.3 nM,–
GGGCGCGUGGACUGGCGUGCUCCGCUCCGUCGAGGACCGGUACGGCCGCCACUCGACAUGAGGAUCACCCAUGUGUGAGCUCGCG,152 nM,474 nM,–,–,–
GGUACAUGAGGAUCACCCAUGUAUUAGUGCCGAGGACCGGUACGGCCGCCACUCGCUUCACAUGAGGAUCACCCAUGUGUCACAG,–,–,32 nM,40.8 nM,–
GGUACAUGAGGAUCACCCAUGUAUUAGUGCCGAGGACCGGUACGGCCGCCACUCGCUUCACAUGAGGAUCACCCAUGUGUCACUG,–,–,29.8 nM,39.8 nM,–
GGUAUGUAUUCGGAAACGAAUGCAUACCAACGAGGACCGGUACGGCCGCCACUCGCCGUCCUCAAACAUGAGGAUCACCCAUGUA,25.9 nM,68.5 nM,–,–,–
GGUUACUCUACGGCCGCCACUGAUUAAUUAUAAUCCUGUACAUAAACAUGAGGAUCACCCAUGUACAGGACCGGGUAGUGUAACC,–,–,34.7 nM,29.1 nM,–
UCCUCAUGGCAUGAUACCAGACCUAACAUGAGGAUCACCCAUGUAUCAGGCAAUUGUUACGUCCCUUGGCAGCAUGUAUGCCGAC,–,–,–,–,"apparent Kd [2, 7]: 70.2 nM; apparent Kd [2, 8]: 138 nM"
UCGACAGUGAACGAUACCAGCGUCACGUGGCCGGUGGUCACAUGAGGAUCACCCAUGUAACGCCCUUGGCAGCGUGCACGUAUCA,–,–,–,–,"apparent Kd [2, 9]: 20.6 nM; apparent Kd [2, 10]: 182 nM"
UCGUGUAUAUCGGAUACCAGUGAAAUCGAUACAUGAGGAUCACCCAUGUGAGAGGAUGUACACCCUUGGCAGCUGUAUAUAUCUG,–,–,–,–,"apparent Kd [2, 7]: 24.3 nM; apparent Kd [2, 8]: 13.6 nM"
UGCGUACAUGAGGAUCACCCAUGUAUAGAUACCAGUCACCCAUGUGGCCCUUGGCAGCUAACAUGAGGAUCACUACAUGAGGAUC,–,–,–,–,"apparent Kd [2, 9]: 34.5 nM; apparent Kd [2, 10]: 141 nM"
UGGCAGGAGUGAUCCUCCUGCCAAGGUGAUACCAGCAUCGAAAGAUGCCCUUGGCAGCACCAACAUGAGGAUCACCCAUGUAAUA,–,–,–,–,"apparent Kd [2, 7]: 108 nM; apparent Kd [2, 8]: 47.9 nM"
UGUAACAUGAGGAUCACCCAUGUGAGUGAUACCAGACUAGUAUUAGUCCCUUGGCAGCACGUUGGGCGAGUGUAUAGUCUAUGCG,–,–,–,–,"apparent Kd [2, 7]: 112 nM; apparent Kd [2, 8]: 110 nM"
UGUAUGUGAUUUGAUACCAGUCCAACUGGUAAAACAUGAGGAUCACCCAUGUAAAAUUGGGACCCUUGGCAGCAAAUCGCAUACU,–,–,–,–,"apparent Kd [2, 7]: 355 nM; apparent Kd [2, 8]: 30.1 nM"
UUAUUUAUAAUGGAUACCAGUAUAAUGGCCGCAAAUCCUGACAUGAGGAUCACCCAUGUAUGCCCUUGGCAGCUGUUAUGGGUUU,–,–,–,–,"apparent Kd [2, 9]: 41.1 nM; apparent Kd [2, 10]: 57.6 nM"
UUCAAAGGGAACGGUGCUGGUAACAGAGAUACCAGAGUAAUAAUACUCCCUUGGCAGCUCAUAACAUGAGGAUCACCCAUGUAAU,–,–,–,–,"apparent Kd [2, 9]: 13.4 nM; apparent Kd [2, 10]: 16.6 nM"
UUUAAAAUAACAGAUACCAGCGUGUUAUAAAACAUGAGGAUCACCCAUGUAGUGAUCAAGCGCCCUUGGCAGCUGGUAUUUUAGG,–,–,–,–,"apparent Kd [2, 7]: 151 nM; apparent Kd [2, 8]: 167 nM"
UUUACAUGAGGAUCACCCAUGUGCCAUGAUACCAGACAUGAAAAUGUCCCUUGGCAGCAUGAAUGAUUCAUAGGAUAAUUAUGGG,–,–,–,–,"apparent Kd [2, 7]: 99.2 nM; apparent Kd [2, 8]: 98.8 nM"
UUUAUGGAGCUUUUAUUUACGAUUUCUGAUACCAGUGUUUCAUUUCACCCUUGGCAGCAGUGACAUGAGGAUCACCCAUGUAAUA,–,–,–,–,"apparent Kd [2, 7]: 28 nM; apparent Kd [2, 8]: 22.3 nM"
